Measured values: ChEMBL document CHEMBL1949651, “Hamamelitannin from witch hazel (Hamamelis virginiana) displays specific cytotoxic activity against colon cancer cells” (J Nat Prod, 2012)
In brackets after ≈: the same amount, converted by molar mass. Activity calls are given as the source filed them. The rule behind the calls is not given here.

Key:
[1] = tested on: Radical scavenging activity; assay: Antioxidant activity against DPPH assessed per micromol of radical after 30 mins by UV spectrophotometry; type: functional
Outline: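 DPPH radical in solution; 30 min at room temperature in the dark, absorbance at 517 nm. Percentage absorbance loss [(1 − A/A0) × 100] plotted against sample amount over initial DPPH concentration; three independent determinations per point.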

[2] = Antioxidant activity against HNTTM assessed per micromol of radical after 7 hrs by UV spectrophotometry; type: functional
Outline: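 Polyphenols (2–62 μM, fresh) mixed 1:1 by volume with HNTTM (120 μM) in deoxygenated CHCl3–MeOH (2:1); 7 h at room temperature in the dark, absorbance at 384 nm. Percentage absorbance loss plotted against sample over initial radical micromoles; dose–response curve per sample, EC50 and ARP reported; three independent determinations.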

[3] = Antioxidant activity against TNPTM assessed per micromol of radical after 48 hrs by UV spectrophotometry; type: functional
Outline: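 As for HNTTM but with TNPTM radical, sample range 10–120 μM, 48 h incubation, absorbance at 378 nm; percentage absorbance loss versus sample over initial radical micromoles, dose–response curve, EC50 and ARP; three independent determinations.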

[4] = tested on: HT-29; assay: Antiproliferative activity against human HT-29 cells after 72 hrs by MTT assay; type: functional, cell-based; conditions: HT-29, 72 h
Outline: (§1)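 HT29 (ATCC HTB-38) in DMEM with 10% heat-inactivated FCS, 0.1% streptomycin/penicillin; 3 × 10^3 cells/well, 24 h at 37 °C, then graded concentrations in fresh medium for 72 h, optionally with bovine liver catalase (100 U/mL). MTT (1 mg/mL in PBS) 1 h, formazan dissolved in DMSO, absorbance 550 nm; IC50 from dose–viability curves; three independent experiments.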

[5] = Antiproliferative activity against human NCM460 cells after 72 hrs by MTT assay; type: cell-based; conditions: NCM460, 72 h
Outline: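 NCM460 normal colon mucosa epithelial cells in M3Base with 10% heat-inactivated FCS plus 2.5 mM D-glucose (5 mM final); 1 × 10^4 cells/well, 24 h at 37 °C, graded concentrations for 72 h. MTT 1 h, DMSO-dissolved formazan read at 550 nm; IC50 from dose–viability curves; three independent experiments.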

[6] = tested on: HT-29; assay: Antiproliferative activity against human HT-29 cells after 72 hrs by MTT assay in presence of H2O2 scavenger catalase; type: functional, cell-based; conditions: HT-29, 72 h; outline: as §1
[7] = tested on: HT-29; assay: Cell cycle arrest in human HT-29 cells assessed as accumulation at S phase at IC50 after 72 hrs by propidium iodide staining based flow cytometry; type: functional
Outline: (§2)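 HT29 seeded 87 × 10^3 cells/well, 24 h at 37 °C, treated 72 h; hydroxyurea 1 mM as standard. Trypsinized cells stained in Tris-buffered saline with 50 μg/mL PI, 10 μg/mL DNase-free RNase, 0.1% Igepal CA-630, 1 h at 4 °C dark; flow cytometry at 488 nm; normalized G1/S/G2 percentages, three separate experiments.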

[8] = tested on: HT-29; assay: Induction of apoptosis in human HT-29 cells assessed as apoptotic cells at IC50 after 72 hrs by annexin V/propidium iodide-based flow cytometry; type: functional
Outline: (§3)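 HT29 seeded, treated 72 h and harvested as for cell cycle; staurosporine 1 μM as control. Annexin+/PI− early apoptotic; annexin+/PI+ and annexin−/PI+ late apoptotic/necrotic; three separate experiments.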

[9] = tested on: HT-29; assay: Induction of apoptosis in human HT-29 cells assessed as necrotic cells at IC50 after 72 hrs by annexin V/propidium iodide-based flow cytometry; type: functional; outline: as §3
[10] = tested on: HT-29; assay: Induction of H2O2 production in human HT-29 cells at 100 ug/ml after 72 hrs by ferrous oxidation xylenol orange assay; type: functional, cell-based
[11] = tested on: HT-29; assay: Induction of H2O2 production in human HT-29 cells at 100 ug/ml after 72 hrs by ferrous oxidation xylenol orange assay in presence of catalase; type: functional, cell-based
[12] = tested on: HT-29; assay: Cell cycle arrest in human HT-29 cells assessed as reduction of cells at G1 phase at IC50 after 72 hrs by propidium iodide staining based flow cytometry; type: functional; outline: as §2
[13] = tested on: HT-29; assay: Cell cycle arrest in human HT-29 cells assessed as reduction of cells at G2 phase at IC50 after 72 hrs by propidium iodide staining based flow cytometry; type: functional; outline: as §2

Q: For O=C(OC[C@H]1OC(O)[C@@](O)(COC(=O)c2cc(O)c(O)c(O)c2)[C@@H]1O)c1cc(O)c(O)c(O)c1 (stereo partly specified) [HAMAMELITANNIN], which EC50 [1] is on record?
A: 27.8 µg/µmol

Q: And the EC50 [2]?
A: 71.2 µg/µmol

Q: And the EC50 [3]?
A: 116 µg/µmol

Q: What about the IC50 [4] of the same compound?
A: 20 µg/mL (≈ 41.3 µM)

Q: What about the IC50 [5] of the same compound?
A: > 100 µg/mL

Q: And the IC50 [6]?
A: 13 µg/mL

Q: What about the Activity [7] of the same compound?
A: 16%

Q: What about the Activity [8] of the same compound?
A: 26%

Q: And the Activity [9]?
A: 14%

Q: And the Activity [10]?
A: Dose-dependent effect

Q: And the Activity [11]?
A: inactive

Q: Which Activity [10] does the source give for O=C(O[C@@H]1Cc2c(O)cc(O)cc2O[C@@H]1c1cc(O)c(O)c(O)c1)c1cc(O)c(O)c(O)c1 here?
A: Dose-dependent effect

Q: What about the Activity [11] of the same compound?
A: inactive

Q: With O=C(OC[C@H]1O[C@@H](OC(=O)c2cc(O)c(O)c(O)c2)[C@H](OC(=O)c2cc(O)c(O)c(O)c2)[C@@H](OC(=O)c2cc(O)c(O)c(O)c2)[C@@H]1OC(=O)c1cc(O)c(O)c(O)c1)c1cc(O)c(O)c(O)c1 [PENTAGALLOYL GLUCOSE] as the compound, how does the EC50 [1] read?
A: 23.8 µg/µmol

Q: And the EC50 [2]?
A: 54.8 µg/µmol

Q: And the EC50 [3]?
A: 2400 µg/µmol

Q: And the IC50 [4]?
A: 28 µg/mL (≈ 29.8 µM)

Q: What about the IC50 [5] of the same compound?
A: 23 µg/mL (≈ 24.5 µM)

Q: And the IC50 [6]?
A: 34 µg/mL

Q: What about the Activity [7] of the same compound?
A: 8%

Q: What about the Activity [12] of the same compound?
A: Active

Q: What about the Activity [13] of the same compound?
A: Active

Q: What about the Activity [8] of the same compound?
A: 11%

Q: What about the Activity [9] of the same compound?
A: 5%

Q: What about the Activity [10] of the same compound?
A: Dose-dependent effect

Q: And the Activity [11]?
A: inactive
